Shown are actives, neighbours in structure and some others; about 2.4% of the full set was active somewhere.
TbMetRS inhib: T. brucei MetRS inhibitors, primary screen, biochemical, luminescence. methionyl-tRNA synthetase (Trypanosoma brucei brucei). purified T. brucei MetRS, ATP depletion, Kinase-Glo luminescence. inhibition, % at 11.9 µM. 360,000 tested, 0.4% active;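 active = inhibition above a per-plate cutoff of the control wells' mean inhibition plus 3 SD, cut at about 5.5% in these data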;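 note: 0% = DMSO wells median and 100% = median of wells with control inhibitor compound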
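Measured by: Kinase-Glo luciferase luminescence reporting remaining unconsumed ATP. Material: purified T. brucei MetRS enzyme. Doses: 11.9 µM compound single dose, 0.9% DMSO. Medium: HEPES buffer containing pyrophosphatase, BSA, spermine, DTT. Times: 15 min preincubation, 2 h reaction, all 25 °C. Reagent: methionine, ATP and bulk E. coli tRNA.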
Neddyl block: inhibitors of cullin neddylation, primary screen, biochemical, TR-FRET, uHTS, NAE and Ubc12; NEDD8-conjugating enzyme Ubc12 (Homo sapiens) + NEDD8-activating enzyme E1 regulatory …; inhibition, % at 25 µM; 360,000 tested, 0.58% active; in the data active = inhibition above about 36%
PREPL inh: PREPL enzyme inhibitors, primary screen, biochemical, fluorescence polarization; Prolyl endopeptidase-like (Homo sapiens), Q4J6C6; recombinant PREPL, fluorescence polarization activity-based probe; inhibition, % at 5.96 µM; 320,000 tested, 0.68% active; AID 2751, 2010; in the data active = inhibition above about 43%;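 note: 0% = enzyme with DMSO and 100% = wells lacking enzyme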
CSN inh: inhibitors of CSN-mediated cullin deneddylation, primary screen, biochemical, fluorescence polarization, uHTS | 360,000 tested, 0.38% active | COP9 signalosome complex subunit 5 (Homo sapiens), Q92905 | inhibition, % at 12.5 µM | Purified CSN, SCF-Nedd8-OG deneddylation;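 active = pattern-corrected inhibition above about 35%, with an unprinted fluorescence ratio check between 0.5 and 1.5, limit read from the data, passing the limit was not always enough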;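 note: 0% = enzyme with substrate and 100% = substrate without enzyme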
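Assay system: purified human Csn5 enzyme expressed in HEK293T cells; measure: % inhibition; also added: SCFSkp2-Nedd8OG substrate at 10 nM final; technique: fluorescence polarization; times: reaction 90 min, room temperature; medium: Tris buffer pH 7.5, NaCl, DTT, Tween-20, trehalose, ovalbumin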
HNF4A DNA FP: change in binding of human HNF4A to DNA, primary screen, biochemical, fluorescence polarization, FITC-DNA | 1 h | activity change, % at 10 µM | 360,000 tested, 0.3% active | AID 1224865, 2016; in the data active = activity change above about 30%, passing the limit was not always enough
Rpn11 inh: Rpn11 (PSMD14) deubiquitinase inhibitors, primary screen, biochemical, fluorescence polarization, uHTS; human 26S proteasome, Ub4-pepOG fluorescence polarization; 20S core pre-blocked with epoxomicin; 26S proteasome non-ATPase regulatory subunit 14 (Homo sapiens), O00487; 360,000 tested, 0.59% active; inhibition, % at 20 µM;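 active = inhibition at 20 µM, scaled to each plate's controls, above about 33%, limit read from the data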
Target sequence (O00487 whole entry, looked up): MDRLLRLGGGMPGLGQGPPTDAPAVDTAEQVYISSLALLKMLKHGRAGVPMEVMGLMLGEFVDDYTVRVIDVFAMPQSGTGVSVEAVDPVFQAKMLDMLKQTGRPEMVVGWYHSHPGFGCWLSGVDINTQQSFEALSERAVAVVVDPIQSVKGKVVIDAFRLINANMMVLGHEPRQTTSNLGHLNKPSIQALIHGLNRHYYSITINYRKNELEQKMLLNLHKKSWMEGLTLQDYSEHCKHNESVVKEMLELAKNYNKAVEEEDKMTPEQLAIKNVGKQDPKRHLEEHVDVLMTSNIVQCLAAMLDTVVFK
Neddyl inh conf: blockade of NEDD8 conjugation to cullin – biochemical, TR-FRET, single concentration, confirmation; TR-FRET cullin neddylation biochemical assay; 1,800 tested, 13% active; calls only at 25 µM; shares compounds with Neddyl block; in the data active = inhibition above about 40%;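 note: neddylation substrate is the cullin 1 ring ligase complex with SKP2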
The depositor's hits bear a star.

What do the screens show for `N=NC(=O)c1ccccc1Nc1c(O)[nH]c2ccccc12`?
TbMetRS inhib: -0.7; Neddyl block: -17.6; CSN inh: 1.1; HNF4A DNA FP: 1.8; Rpn11 inh: -0.8

Results for Cc1cc(NC(=O)Cn2cnc3sc(C)c(C)c3c2=O)no1 ?
TbMetRS inhib: -0.3; Neddyl block: 8.9; PREPL inh: 14.3; CSN inh: -4.2; HNF4A DNA FP: 2.7; Rpn11 inh: -4.0

Results for O=C(Nc1cccc(F)c1)c1cccnc1NCCc1ccccc1 ?
TbMetRS inhib: -0.6; Neddyl block: 44.0*; PREPL inh: -7.7; CSN inh: 2.0; HNF4A DNA FP: 1.0; Rpn11 inh: -4.9; Neddyl inh conf: inactive

What do the screens show for `COCC(=O)N(C)C[C@H]1Oc2cc(C#Cc3cccnc3)ccc2S(=O)(=O)N([C@H](C)CO)C[C@H]1C`?
TbMetRS inhib: -0.9; Neddyl block: -3.3; CSN inh: 3.8; HNF4A DNA FP: -2.0; Rpn11 inh: -0.7

Results for CCNC(=S)N1CCCC(c2nc3ccc(C)cc3[nH]2)C1 (stereo unspecified) ?
TbMetRS inhib: 0.0; Neddyl block: 11.6; PREPL inh: 5.1; CSN inh: 2.9; HNF4A DNA FP: 1.0; Rpn11 inh: -1.1

What do the screens show for `CCNC(=O)/C(C#N)=C/c1c(N2CCN(c3ccccc3)CC2)nc2ccccn2c1=O`?
TbMetRS inhib: -0.5; Neddyl block: 43.2*; CSN inh: 5.3; HNF4A DNA FP: -1.5; Rpn11 inh: -5.6; Neddyl inh conf: active

Results for Cc1ccccc1SCC(=O)Nc1cc(C(F)(F)F)ccc1N1CCOCC1 ?
TbMetRS inhib: -0.4; Neddyl block: 5.3; PREPL inh: 15.2; CSN inh: 4.2; HNF4A DNA FP: 0.8; Rpn11 inh: 1.7

How did CCOC(=O)C1=C(COCCN)NC(C)=C(C(=O)OC)C1c1ccccc1Cl (stereo unspecified) do in these assays?
TbMetRS inhib: -0.3; PREPL inh: 4.2; CSN inh: 1.6; Rpn11 inh: -1.9

How did O=C(CSc1ccc(Br)cc1)Nc1cccc(S(=O)(=O)N2CCOCC2)c1 do in these assays?
TbMetRS inhib: 0.4; Neddyl block: 3.1; CSN inh: 6.5; HNF4A DNA FP: 7.6; Rpn11 inh: -11.7

What do the screens show for `COc1ccccc1CN(C)C[C@H]1OCc2cnnn2CCCC(=O)N([C@@H](C)CO)C[C@@H]1C`?
TbMetRS inhib: -0.7; Neddyl block: 3.1; CSN inh: 2.8; HNF4A DNA FP: -6.8; Rpn11 inh: -3.0

What do the screens show for `Nc1nc2c(c(=O)[nH]1)CN(Cc1ccccc1)CC2`?
TbMetRS inhib: -0.5; Neddyl block: 40.4*; PREPL inh: 7.5; CSN inh: 4.3; HNF4A DNA FP: -1.9; Rpn11 inh: -8.1; Neddyl inh conf: inactive

How did c1cnc2cc(-c3ccsc3)ncc2c1 do in these assays?
TbMetRS inhib: -0.1; Neddyl block: 44.5*; PREPL inh: 3.1; CSN inh: -1.0; HNF4A DNA FP: -2.3; Rpn11 inh: 3.4; Neddyl inh conf: active

How did Cc1ccccc1NC(=O)NNC(=O)c1ccc2ccccc2c1O do in these assays?
TbMetRS inhib: -0.4; Neddyl block: 42.4*; PREPL inh: 14.8; CSN inh: 1.4; HNF4A DNA FP: -4.5; Rpn11 inh: 8.7; Neddyl inh conf: active

From PubChem
